OX1R antag-1: blocks the human orexin 1 receptor | inhibition, % at 6.6 µM | O43613 | 1.8% of 330,000 active | OX1R-expressing cells, FRET antagonist read-out | AID 485270; in the data active = inhibition mostly above about 38%, no sharp cut-off; inactive = mostly below about 40%
Target sequence (O43613 whole entry, looked up): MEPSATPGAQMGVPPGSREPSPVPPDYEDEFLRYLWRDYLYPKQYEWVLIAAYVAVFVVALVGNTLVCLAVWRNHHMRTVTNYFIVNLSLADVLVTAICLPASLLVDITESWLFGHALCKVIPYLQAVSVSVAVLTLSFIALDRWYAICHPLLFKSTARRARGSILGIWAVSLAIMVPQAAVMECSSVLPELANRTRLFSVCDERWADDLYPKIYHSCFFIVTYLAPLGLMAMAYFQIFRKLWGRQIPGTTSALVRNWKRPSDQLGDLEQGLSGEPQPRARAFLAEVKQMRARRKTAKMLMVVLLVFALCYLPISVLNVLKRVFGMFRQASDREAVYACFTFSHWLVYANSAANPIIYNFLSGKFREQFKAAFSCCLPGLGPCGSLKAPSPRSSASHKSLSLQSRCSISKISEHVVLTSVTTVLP
GPR7 antagonist: blocks human GPR7 receptor signaling; AID 1861; 1.1% of 290,000 active; GPR7-expressing cells, fluorescence antagonist assay; inhibition, % at 4.4 µM; P48145; in the data active = inhibition above about 16%, passing the limit was not always enough;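 note: cells stimulated with the agonist NPW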
TRPML3 agonist: agonists of human TRPML3 channel; Q8TDD5; HEK293 TRPML3-YFP, Fluo-8 calcium fluorescence; 100% = the carbachol control signal; activation, % at 3 µM; 0.29% of 220,000 active; AID 1448;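 active = activation above its plate's cutoff, the mean activation of the plate's test wells plus 3 SD, cut at about 12% in these data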
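system = HEK293 cells stably carrying human TRPML3-YFP | doses = one concentration, 3 µM nominal, 0.3% DMSO | timing = dye loading 1 h 37 °C then 30 min ambient, 125 s read | detection = Fluo-8 calcium dye fluorescence, ex 470-495, em 515-575 nm | benchmarks = high control carbachol 87 µM, low control DMSO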
OX1R antag-2: blocks the human orexin 1 receptor; O43613; CHO/OX1R cells, Fluo-8 calcium fluorescence, orexin A; inhibition, % at 5 µM; 0.43% of 330,000 active;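 active = inhibition above its plate's threshold, mean inhibition of all tested compounds on the plate plus 3 SD, cut at about 37% in these data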
CHO parental Ca: signal in parental CHO cells, OX1R antagonist counter-screen; parental CHO-K1, ATP-induced calcium, Fluo-8 fluorescence; inhibition, % at 5.6 µM; 0.63% of 330,000 active; AID 463079;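 active = inhibition above that plate's mean sample inhibition plus 3 SD, cut at about 26% in these data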
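Material: Parental CHO cells | Reagent: ATP | Compound dosing: Single nominal dose of 5.6 µM per compound | Detection: Intracellular calcium via Fluo-8 no-wash fluorescent dye | Read-out: % inhibition of ATP-induced calcium mobilization | Benchmarks: Low control ATP plus DMSO, high control DMSO only | Replicates: Singlicate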
zfTRPN1 agonist: zebrafish TRPN1 (NompC) channel agonism. activation, % at 3 µM. HEK293 zebrafish TRPN1-YFP, Fluo-8 calcium fluorescence; 100% = response to 87 µM carbachol. 0.18% of 220,000 active. AID 1424;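 active = activation above its plate's cutoff, the mean activation of test wells on that plate plus 3 SD, cut at about 19% in these data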
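Control set: carbachol 87 µM as high control, DMSO as low control; system: HEK293 stable line with zebrafish TRPN1-YFP; read-out: % activation versus carbachol response; detection: intracellular calcium fluorescence with Fluo-8; doses: single test compound dose, 3 µM nominal, 0.3% DMSO; schedule: dye 1 h 37 °C plus 30 min RT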
OX1R HTRF conf: OX1R (human) antagonism, HTRF confirmed | shares compounds with OX1R antag-1 | 49% of 1,800 active | inhibition, % at 6.6 µM | OX1R-expressing cells, HTRF antagonist assay; in the data active = inhibition above about 55%;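 note: CHO cells expressing OX1R stimulated with orexin A at about EC80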
CHO-K1 HTRF: counter-screen for OX1R antagonists: effect in parental CHO-K1 cells. AID 493232. inhibition, % at 6.6 µM. shares compounds with OX1R antag-1. HTRF counterscreen. 48% of 1,800 active; in the data active = inhibition above about 17%
Hits are given with their value. In the library only some 3.2% were active in any assay of this set; here they are far more common.

What do the screens show for `Cc1ccc(Cl)cc1N1CCN(C(=O)c2ccc(CS(=O)Cc3ccc(Cl)cc3)o2)CC1` (stereo unspecified)?
OX1R antag-1: inactive; GPR7 antagonist: inactive; OX1R antag-2: inactive; CHO parental Ca: inactive

How did NS(=O)(=O)c1ccc(O)c(NC(=O)c2ccc([N+](=O)[O-])o2)c1 do in these assays?
OX1R antag-1: 125; GPR7 antagonist: inactive; TRPML3 agonist: inactive; OX1R antag-2: inactive; CHO parental Ca: inactive; zfTRPN1 agonist: inactive; OX1R HTRF conf: inactive; CHO-K1 HTRF: 61

Results for O=[N+]([O-])c1ccc(N2CCN(c3ccc([N+](=O)[O-])cc3CO)CC2)c(CO)c1 ?
OX1R antag-1: inactive; GPR7 antagonist: inactive; OX1R antag-2: inactive; CHO parental Ca: inactive

Results for Cc1c(C(=O)Nc2ccc3c(c2)OCCO3)oc2ccc(Br)cc12 ?
OX1R antag-1: 82; OX1R antag-2: inactive; CHO parental Ca: inactive; OX1R HTRF conf: 76; CHO-K1 HTRF: inactive

What do the screens show for `COc1cccc(Nc2ncnc3c2cnn3-c2cccc(C)c2)c1`?
OX1R antag-1: 92; GPR7 antagonist: inactive; TRPML3 agonist: inactive; OX1R antag-2: inactive; CHO parental Ca: inactive; zfTRPN1 agonist: inactive; OX1R HTRF conf: inactive; CHO-K1 HTRF: inactive

What do the screens show for `COc1ccc(NC(=O)c2ccc(NC(=O)CN3CCC(C(N)=O)CC3)cc2)cc1`?
OX1R antag-1: inactive; OX1R antag-2: inactive; CHO parental Ca: inactive

What do the screens show for `Cc1ccc(C(=O)NCC(=O)OCc2cccc(Br)c2)cc1`?
OX1R antag-1: inactive; OX1R antag-2: inactive; CHO parental Ca: inactive

What do the screens show for `CCN1C(=O)c2cccc3c(S(=O)(=O)NCc4cccnc4)ccc1c23`?
OX1R antag-1: 77; GPR7 antagonist: inactive; TRPML3 agonist: inactive; OX1R antag-2: inactive; CHO parental Ca: inactive; zfTRPN1 agonist: inactive; OX1R HTRF conf: inactive; CHO-K1 HTRF: inactive

What do the screens show for `COC(CNC(=O)c1ccc2nc(-c3cccs3)c(-c3cccs3)nc2c1)OC`?
OX1R antag-1: 84; GPR7 antagonist: inactive; TRPML3 agonist: inactive; OX1R antag-2: inactive; CHO parental Ca: inactive; zfTRPN1 agonist: inactive; OX1R HTRF conf: inactive; CHO-K1 HTRF: inactive

How did CN(CC(=O)N1CC(=O)N(CCc2ccccc2)C(=O)C1)S(=O)(=O)c1cccc2nsnc12 do in these assays?
OX1R antag-1: inactive; GPR7 antagonist: inactive; TRPML3 agonist: inactive; OX1R antag-2: inactive; CHO parental Ca: inactive; zfTRPN1 agonist: inactive

Results for COc1ccc(C(=O)CSc2n[nH]c(=O)[nH]c2=O)cc1 ?
OX1R antag-1: inactive; GPR7 antagonist: inactive; TRPML3 agonist: inactive; OX1R antag-2: inactive; CHO parental Ca: inactive; zfTRPN1 agonist: inactive

How did COc1ccccc1C(=O)Oc1ccc2c(c1)O/C(=C\c1ccncc1)C2=O do in these assays?
OX1R antag-1: 78; GPR7 antagonist: inactive; TRPML3 agonist: inactive; OX1R antag-2: inactive; CHO parental Ca: inactive; zfTRPN1 agonist: inactive; OX1R HTRF conf: inactive; CHO-K1 HTRF: inactive

Results for Cc1ccc(C)c(NC(=O)c2cc([N+](=O)[O-])cc([N+](=O)[O-])c2)c1 ?
OX1R antag-1: 80; GPR7 antagonist: inactive; OX1R antag-2: inactive; CHO parental Ca: inactive; OX1R HTRF conf: inactive; CHO-K1 HTRF: 41

How did O=C(CNC(=O)c1cccs1)NCC(=O)OCC(=O)c1ccc([N+](=O)[O-])cc1 do in these assays?
OX1R antag-1: 103; GPR7 antagonist: inactive; TRPML3 agonist: inactive; OX1R antag-2: inactive; CHO parental Ca: inactive; zfTRPN1 agonist: inactive; OX1R HTRF conf: inactive; CHO-K1 HTRF: 43

How did Cc1cc(C)n(C(C)CNS(=O)(=O)c2ccc(C)c(C)c2)n1 (stereo unspecified) do in these assays?
OX1R antag-1: inactive; GPR7 antagonist: inactive; OX1R antag-2: inactive; CHO parental Ca: inactive
